Test results taken from ChEMBL document CHEMBL1811897, “Nicotinic acetylcholine receptor efficacy and pharmacological properties of 3-(substituted phenyl)-2β-substituted tropanes” (J Med Chem, 2010).
The source made the active and inactive calls.

Experiments:
Mus musculus [1] = assay: Inhibition of nicotine-induced conditioned place preference in ICR mouse assessed as activity count and time spent in chamberdministered subcutaneously 15 mins prior to 0.5 mg/kg nicotine challenge up to 4 days using photosensors; type: functional, organism-based; set-up: dose 0.5 mg/kg, route subcutaneous
Summary of the method: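 Unbiased three-compartment CPP in male ICR mice. Day 1: 5 min confinement to the middle compartment, then 15 min free access; mice were grouped by equal bias. Days 2–4: vehicle or test drug s.c. 15 min before nicotine (0.5 mg/kg s.c.) in the paired side, with saline on the opposite side, 20 min sessions. Day 5: drug-free test with photosensor recording. AD50 from ≥3 doses, ≥8 mice per dose.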

Mus musculus [2] = assay: Antipyretic activity against nicotine-induced hypothermia in ICR mouse assessed as change in rectal temperature dministered subcutaneously 15 mins prior to nicotine challenge and measured after 30 mins of 2.5 mg/kg nicotine challenge; type: functional, organism-based; set-up: dose 2.5 mg/kg, route subcutaneous
Summary of the method: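 Male ICR mice (20–25 g) were pretreated with saline or test drug 15 min before s.c. nicotine at 2.5 mg/kg. Rectal temperature was read by thermistor probe (24 mm insertion) just before and 30 min after nicotine, and the change was taken. Ambient temperature was 21–24 °C. AD50 with confidence limits came from ≥4 doses and ≥8 mice per dose.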

[3] = biological target: T1, Neuronal acetylcholine receptor; alpha4/beta2 (Homo sapiens, UniProt P17787+P43681); assay: Agonist activity at human alpha4beta2 nAChR in SHEP1 cells assessed as 86Rb+ efflux at 5 nM to 100 uM; type: functional, cell-based
T1 sequence (P17787 whole entry): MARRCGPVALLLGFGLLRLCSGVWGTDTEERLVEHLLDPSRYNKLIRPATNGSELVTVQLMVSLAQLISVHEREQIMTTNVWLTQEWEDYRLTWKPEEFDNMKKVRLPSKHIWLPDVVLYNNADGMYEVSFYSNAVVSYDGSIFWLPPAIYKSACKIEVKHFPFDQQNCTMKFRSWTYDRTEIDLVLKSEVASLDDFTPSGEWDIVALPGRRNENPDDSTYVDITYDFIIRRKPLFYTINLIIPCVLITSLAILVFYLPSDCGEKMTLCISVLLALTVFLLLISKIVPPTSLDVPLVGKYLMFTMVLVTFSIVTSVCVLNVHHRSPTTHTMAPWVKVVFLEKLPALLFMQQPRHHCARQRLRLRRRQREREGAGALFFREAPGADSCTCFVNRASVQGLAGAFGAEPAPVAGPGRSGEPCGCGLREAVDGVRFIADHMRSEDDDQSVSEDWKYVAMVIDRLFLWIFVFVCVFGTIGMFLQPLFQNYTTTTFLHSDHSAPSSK
T1 sequence (P43681 whole entry): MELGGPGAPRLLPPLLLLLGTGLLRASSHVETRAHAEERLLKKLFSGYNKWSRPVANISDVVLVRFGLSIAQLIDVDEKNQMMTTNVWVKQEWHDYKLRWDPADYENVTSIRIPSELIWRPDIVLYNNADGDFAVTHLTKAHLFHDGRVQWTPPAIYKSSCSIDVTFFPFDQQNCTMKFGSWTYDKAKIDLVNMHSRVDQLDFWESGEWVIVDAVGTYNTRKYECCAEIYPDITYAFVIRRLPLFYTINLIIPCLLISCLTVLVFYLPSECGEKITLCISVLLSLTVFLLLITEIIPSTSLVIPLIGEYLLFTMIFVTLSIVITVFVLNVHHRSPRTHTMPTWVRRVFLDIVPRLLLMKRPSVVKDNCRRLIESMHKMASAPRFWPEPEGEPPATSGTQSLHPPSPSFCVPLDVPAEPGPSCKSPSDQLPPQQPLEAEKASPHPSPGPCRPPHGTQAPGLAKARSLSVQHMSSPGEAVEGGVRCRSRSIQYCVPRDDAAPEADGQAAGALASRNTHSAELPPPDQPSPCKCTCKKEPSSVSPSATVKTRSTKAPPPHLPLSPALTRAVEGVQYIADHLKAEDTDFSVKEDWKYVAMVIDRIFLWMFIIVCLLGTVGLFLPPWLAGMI
Summary of the method: (§1)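 Test ligands were applied alone at ~5 nM to 100 μM in 86Rb+ efflux assays. Cells were TE671/RD (endogenous muscle-type α1*), SH-SY5Y (endogenous α3β4*) or transfected SH-EP1 (human α4β2 or α4β4). Non-specific efflux was subtracted. Intrinsic activity was normalized to specific efflux, defined as efflux with fully efficacious carbamylcholine minus efflux with buffer alone.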

[4] = biological target: Cannabinoid receptor 1 (Homo sapiens) (UniProt P21554); assay: Positive allosteric modulator activity at CB1 receptor
Sequence of Cannabinoid receptor 1 (Homo sapiens) (P21554 whole entry): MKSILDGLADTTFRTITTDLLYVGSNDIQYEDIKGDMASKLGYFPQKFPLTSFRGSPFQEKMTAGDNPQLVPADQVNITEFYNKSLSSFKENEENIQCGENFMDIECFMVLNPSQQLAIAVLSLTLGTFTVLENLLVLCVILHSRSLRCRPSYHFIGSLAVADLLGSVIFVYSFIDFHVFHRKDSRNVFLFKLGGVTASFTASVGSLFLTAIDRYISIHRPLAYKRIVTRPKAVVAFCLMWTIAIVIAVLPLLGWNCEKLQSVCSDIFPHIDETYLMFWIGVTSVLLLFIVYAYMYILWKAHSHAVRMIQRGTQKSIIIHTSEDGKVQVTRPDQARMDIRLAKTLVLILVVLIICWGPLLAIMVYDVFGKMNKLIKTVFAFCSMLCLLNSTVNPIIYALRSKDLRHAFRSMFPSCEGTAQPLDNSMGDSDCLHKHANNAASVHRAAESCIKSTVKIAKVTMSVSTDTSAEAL

Mus musculus [5] = assay: Inhibition of nicotine-induced hypolocomotion in ICR mouse assessed as number of photocell interruption dministered subcutaneously 15 mins prior to nicotine challenge and measured after 5 mins of […] nicotine challenge; type: functional, organism-based; set-up: dose 1.5 mg/kg, route subcutaneous
[6] = biological target: Sodium-dependent noradrenaline transporter (Homo sapiens, UniProt P23975); assay: Inhibition of human NET expressed in HEK293 cells assessed as inhibition of [3H]NE reuptake after 10 mins by scintillation counting; type: cell-based
Sequence of Sodium-dependent noradrenaline transporter (P23975 whole entry): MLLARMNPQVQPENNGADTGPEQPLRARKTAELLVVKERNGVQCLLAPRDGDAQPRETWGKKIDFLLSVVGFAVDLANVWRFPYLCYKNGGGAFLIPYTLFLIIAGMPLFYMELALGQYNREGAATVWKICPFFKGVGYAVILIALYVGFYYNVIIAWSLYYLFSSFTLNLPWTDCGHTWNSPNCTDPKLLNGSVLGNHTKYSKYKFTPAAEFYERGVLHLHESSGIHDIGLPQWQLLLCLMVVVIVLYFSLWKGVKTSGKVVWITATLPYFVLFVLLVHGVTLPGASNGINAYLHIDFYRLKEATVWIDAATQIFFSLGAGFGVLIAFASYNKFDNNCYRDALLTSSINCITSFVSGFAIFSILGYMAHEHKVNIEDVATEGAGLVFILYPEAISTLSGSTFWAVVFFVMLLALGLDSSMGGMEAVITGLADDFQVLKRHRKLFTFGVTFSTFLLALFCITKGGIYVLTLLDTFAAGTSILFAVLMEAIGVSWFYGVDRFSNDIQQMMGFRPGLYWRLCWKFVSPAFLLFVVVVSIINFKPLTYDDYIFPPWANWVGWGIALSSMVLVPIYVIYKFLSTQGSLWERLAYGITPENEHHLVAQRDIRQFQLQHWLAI

[7] = biological target: T2, Acetylcholine receptor; alpha1/beta1/delta/gamma (Homo sapiens, UniProt P02708+P07510+P11230+Q07001); assay: Antagonist activity against human muscle-type alpha1beta1gammadelta nAChR in TE671/RD cells assessed as inhibition of carbamylcholine induced 86Rb+ efflux; type: functional, cell-based
Summary of the method: (§2)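 86Rb+ efflux was evoked by carbamylcholine at its EC80–EC90 concentration, with test ligand present. Cells were TE671/RD (α1*), SH-SY5Y (α3β4*) or transfected SH-EP1 (α4β2 or α4β4). For weak antagonists the minimum was fixed at 0%.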

[8] = biological target: T3, Neuronal acetylcholine receptor; alpha4/beta4 (Homo sapiens, UniProt P30926+P43681); assay: Agonist activity against human alpha4beta4 nAChR in SHEP1 cells assessed as 86Rb+ efflux at 5 nM to 100 uM; type: functional, cell-based; summary of the method: as §1
T3 sequence (P30926 whole entry): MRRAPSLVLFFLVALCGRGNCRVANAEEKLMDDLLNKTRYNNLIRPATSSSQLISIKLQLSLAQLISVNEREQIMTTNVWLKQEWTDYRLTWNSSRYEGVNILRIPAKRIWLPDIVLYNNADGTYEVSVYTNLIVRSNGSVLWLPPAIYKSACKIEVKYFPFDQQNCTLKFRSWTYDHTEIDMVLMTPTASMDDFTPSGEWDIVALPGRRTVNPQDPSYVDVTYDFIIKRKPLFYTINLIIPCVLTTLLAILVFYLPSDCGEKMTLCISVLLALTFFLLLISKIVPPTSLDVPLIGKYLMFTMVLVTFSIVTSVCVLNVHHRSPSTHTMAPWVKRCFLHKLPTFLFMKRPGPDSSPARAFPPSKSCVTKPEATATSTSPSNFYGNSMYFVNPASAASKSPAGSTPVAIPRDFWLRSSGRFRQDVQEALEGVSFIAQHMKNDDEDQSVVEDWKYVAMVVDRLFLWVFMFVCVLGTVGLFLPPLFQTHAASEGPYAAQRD
T3 sequence (P43681 whole entry): as the sequence (P43681 whole entry) above

[9] = biological target: T2, Acetylcholine receptor; alpha1/beta1/delta/gamma; assay: Agonist activity at human muscle-type alpha1beta1gammadelta nAChR in TE671/RD cells assessed as 86Rb+ efflux at 5 nM to 100 uM; type: functional, cell-based; summary of the method: as §1
[10] = biological target: Sodium-dependent dopamine transporter (Homo sapiens, UniProt Q01959); assay: Inhibition of human DAT expressed in HEK293 cells assessed as inhibition of [3H]DA reuptake after 10 mins by scintillation counting; type: cell-based
Sequence of Sodium-dependent dopamine transporter (Q01959 whole entry): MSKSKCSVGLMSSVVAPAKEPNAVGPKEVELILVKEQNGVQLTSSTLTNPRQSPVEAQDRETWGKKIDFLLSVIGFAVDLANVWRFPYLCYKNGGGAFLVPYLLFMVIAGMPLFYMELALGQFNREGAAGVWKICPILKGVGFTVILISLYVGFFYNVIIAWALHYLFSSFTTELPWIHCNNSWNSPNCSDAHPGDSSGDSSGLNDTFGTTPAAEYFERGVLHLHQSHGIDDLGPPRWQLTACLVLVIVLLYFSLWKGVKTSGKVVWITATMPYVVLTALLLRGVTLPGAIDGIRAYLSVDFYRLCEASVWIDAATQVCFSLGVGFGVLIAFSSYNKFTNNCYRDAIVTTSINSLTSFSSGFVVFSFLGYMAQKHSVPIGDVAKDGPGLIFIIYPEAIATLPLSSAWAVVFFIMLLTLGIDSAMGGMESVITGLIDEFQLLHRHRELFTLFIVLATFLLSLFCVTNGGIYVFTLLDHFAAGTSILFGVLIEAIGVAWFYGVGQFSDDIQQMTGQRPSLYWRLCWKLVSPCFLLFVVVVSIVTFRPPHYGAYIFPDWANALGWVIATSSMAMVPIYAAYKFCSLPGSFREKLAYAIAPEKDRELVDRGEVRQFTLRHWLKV

[11] = biological target: T3, Neuronal acetylcholine receptor; alpha4/beta4; assay: Antagonist activity against human alpha4beta4 nAChR in SHEP1 cells assessed as inhibition of carbamylcholine induced 86Rb+ efflux; type: functional, cell-based; summary of the method: as §2
Mus musculus [12] = assay: Inhibition of nicotine-induced antinociception activity in ICR mouse assessed as latency to remove tail administered subcutaneously 15 mins prior to nicotine challenge and measured after 5 mins of 2.5 mg/kg nicotine challenge by tail-flick test; type: functional, organism-based; set-up: dose 2.5 mg/kg, route subcutaneous
Summary of the method: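 Radiant heat was aimed at the upper tail, with a 10 s cutoff. Baseline latency was 2–4 s for each mouse. Response was expressed as %MPE. AD50 with confidence limits came from ≥4 doses and ≥8 mice per dose.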

[13] = biological target: T1, Neuronal acetylcholine receptor; alpha4/beta2; assay: Antagonist activity against human alpha4beta2 nAChR in SHEP1 cells assessed as inhibition of carbamylcholine induced 86Rb+ efflux; type: functional, cell-based; summary of the method: as §2
[14] = biological target: Sodium-dependent serotonin transporter (Homo sapiens, UniProt P31645); assay: Inhibition of human SERTexpressed in HEK293 cells assessed as inhibition of [3H]5HT reuptake after 10 mins by scintillation counting; type: cell-based
Sequence of Sodium-dependent serotonin transporter (P31645 whole entry): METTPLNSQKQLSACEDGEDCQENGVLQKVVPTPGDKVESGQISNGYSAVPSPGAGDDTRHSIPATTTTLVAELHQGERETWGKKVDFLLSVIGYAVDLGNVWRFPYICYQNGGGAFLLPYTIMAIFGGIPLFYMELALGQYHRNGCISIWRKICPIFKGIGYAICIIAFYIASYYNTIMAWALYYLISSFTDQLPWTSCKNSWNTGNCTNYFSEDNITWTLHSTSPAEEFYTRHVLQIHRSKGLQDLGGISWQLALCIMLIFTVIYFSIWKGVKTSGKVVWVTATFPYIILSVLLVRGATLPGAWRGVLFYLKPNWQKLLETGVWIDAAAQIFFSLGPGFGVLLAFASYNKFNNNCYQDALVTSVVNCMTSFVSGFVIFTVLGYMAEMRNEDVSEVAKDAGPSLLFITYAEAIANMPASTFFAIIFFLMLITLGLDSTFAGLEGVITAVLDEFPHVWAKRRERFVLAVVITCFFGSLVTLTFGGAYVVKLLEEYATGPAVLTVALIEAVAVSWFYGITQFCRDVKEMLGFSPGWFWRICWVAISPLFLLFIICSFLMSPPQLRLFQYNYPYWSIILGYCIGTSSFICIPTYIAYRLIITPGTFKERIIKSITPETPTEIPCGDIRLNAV

Mus musculus [15] = assay: Inhibition of nicotine-induced antinociception activity in ICR mouse assessed as paw licking and jumping latency dministered subcutaneously 15 mins prior to nicotine challenge and measured after 5 mins of 2.5 mg/kg nicotine challenge by hot plate test; type: functional, organism-based; set-up: dose 2.5 mg/kg, route subcutaneous
Summary of the method: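 Hot plate was held at 55 °C with a 40 s cutoff. End-point was paw lick or jump. Control latency was measured twice, ≥10 min apart. Response was calculated as %MPE. Groups of 8–12; AD50 from ≥4 doses.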

Compound: Cc1ccc([C@H]2C[C@@H]3CC[C@H]([C@H]2c2cc(-c4ccc(Cl)cc4)no2)N3C)cc1
- IC50 (Mus musculus [1]): 0.013 mg/kg
- IC50 (Mus musculus [2]): > 20 mg/kg
- Activity [3]: inactive
- Activity [4]: Active
- IC50 (Mus musculus [5]): 8.7 mg/kg
- IC50 [6]: 0.31 µM
- IC50 [7]: 95 µM
- Activity [8]: inactive
- Activity [9]: inactive
- IC50 [10]: 0.011 µM
- IC50 [11]: 57 µM
- IC50 (Mus musculus [12]): > 20 mg/kg
- IC50 [13]: 942 µM
- IC50 [14]: > 100 µM
- IC50 (Mus musculus [15]): > 20 mg/kg
